Consider 14 molecules from ChEMBL document CHEMBL2069224, “Synthesis and cytotoxic activity of non-naturally substituted 4-oxycoumarin derivatives” (Bioorg Med Chem Lett, 2012).

pIC50: −log10 of the molar value. In brackets after ≈: the same amount, converted by molar mass. Activity calls are given as the source filed them. No cut-off for these calls is given here.

Series [1] has as its system MCF7. Description: Cytotoxicity against human MCF7 cells assessed as cell viability at 10 uM after 72 hrs by WST1 assay relative to control. Type of series: functional. The conditions noted are these: MCF7, 72 h, read-out: Activity. The essentials:
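After 24 h attachment, MCF-7 cells (RPMI 1640, 10% FBS, L-glutamine, antibiotics, 37 °C, 5% CO2) were exposed 72 h to a single 10 µM concentration. WST-1 was added at 1/10 volume, incubated 60 min at 37 °C, and absorbance read at 450 nm. Viability is expressed as % of vehicle-treated cells, from three independent experiments each in triplicate.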
On the technique in general: Formazan colour is commonly taken as a measure of viable cells.

The test system of series [2] is HL-60. Nature of the series: Cytotoxicity against human HL60 cells assessed as cell viability at 10 uM after 72 hrs by WST1 assay relative to control. The conditions noted are these: HL-60, 72 h, read-out: Activity. Type of series: functional. The essentials: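 Suspension HL-60 cells were kept in IMDM with 20% FBS, L-glutamine and antibiotics at 37 °C under 5% CO2. They were seeded without an attachment wait and exposed 72 h to a single 10 µM concentration. WST-1 was added at 1/10 volume, incubated 60 min at 37 °C, and formazan read at 450 nm. Viability is given as % of vehicle-treated cells, from three independent experiments in triplicate.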

Series [3] relates to MCF7. Description: Cytotoxicity against human MCF7 cells after 72 hrs by WST1 assay in presence of 20% FBS. Type of series: functional, cell-based. The conditions noted are these: MCF7, 72 h. A digest of the protocol: (§1)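 MCF-7 cells from ATCC were grown in RPMI 1640 with 10% FBS, 2 mM L-glutamine and antibiotics at 37 °C under 5% CO2. They were seeded in 96-well plates, allowed to attach 24 h, then treated 72 h at 0.01–100 µM in 10% or 20% FBS. WST-1 was added at 1/10 volume for 60 min at 37 °C and A450 read. IC50 came from nonlinear least-squares fitting of % viability vs vehicle.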

Series [4] relates to HL-60. Description: Cytotoxicity against human HL60 cells after 72 hrs by WST1 assay in presence of 20% FBS. Type of series: functional, cell-based. The conditions noted are these: HL-60, 72 h. The essentials: (§2)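 HL-60 cells from ATCC were grown in IMDM with 2 mM L-glutamine, 20% FBS, amphotericin B, penicillin and streptomycin at 37 °C under 5% CO2. Suspension cells were seeded without an attachment wait, then treated 72 h at 0.01–100 µM in 10% or 20% FBS. WST-1 was added at 1/10 volume for 60 min at 37 °C and A450 read. IC50 came from a nonlinear least-squares fit of % viable cells vs vehicle.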

The subject of series [5] is U-937. Description: Cytotoxicity against human U937 cells after 72 hrs by WST1 assay in presence of 20% FBS. Type of series: functional, cell-based. To be noted: U-937, 72 h. The essentials: (§3)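 Cells were cultured with 10% FBS. Viability runs used 10% or 20% FBS and 72 h exposure over 0.01–100 µM. WST-1 cleavage to formazan was read at 450 nm. % viable cells vs vehicle was fitted by nonlinear least squares to give IC50.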

A short description of series [6]: Cytotoxicity against mouse Neuro2a cells after 72 hrs by WST1 assay in presence of 20% FBS. To be noted: N2a. Type of series: functional, cell-based. A digest of the protocol:
as §3

Series [7] in a line: Solubility of the compound in RPMI 1640 medium by microscopic analysis. Type of series: physicochemical. A digest of the protocol:
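Compound solubility in the assay medium was judged by microscopic inspection.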

In series [8] the test system is U-937. Nature of the series: Cytotoxicity against human U937 cells after 72 hrs by WST1 assay in presence of 10% FBS. Type of series: functional, cell-based. A digest of the protocol: as §3
A further series deals with N2a. Nature of the series: Cytotoxicity against mouse Neuro2a cells after 72 hrs by WST1 assay in presence of 10% FBS. Type of series: functional, cell-based. The essentials: as §3
Series [9] relates to HL-60. Nature of the series: Cytotoxicity against human HL60 cells after 72 hrs by WST1 assay in presence of 10% FBS. Type of series: functional, cell-based. The essentials: as §2
The test system of series [10] is MCF7. Nature of the series: Cytotoxicity against human MCF7 cells after 72 hrs by WST1 assay in presence of 10% FBS. Type of series: functional, cell-based. The essentials:
as §1

As for `O=c1oc2ccccc2c(OCc2ccccc2)c1-c1ccccc1`, the viability at 10 µM with MCF7 [1] was 113%; with HL-60 [2], 94.7%.

Consider `CC/C(=C(\c1ccccc1)c1ccc(OCCN(C)C)cc1)c1ccccc1` [TAMOXIFEN], for which the pIC50 – broadly, −log10 of the IC50, conventionally taken in molar units – with MCF7 [3] is 5.07; in the series with HL-60 [4], 4.84.

Take `COc1ccc(-c2c(O)c3cc(C)ccc3oc2=O)cc1`: the viability at 10 µM in the series on MCF7 [1] was determined as 106%; in the series with HL-60 [2], 83.9%.

For `Cc1ccc2oc(=O)cc(OCc3ccccc3)c2c1`, the viability at 10 µM with MCF7 [1] stood at 104%; in the series on HL-60 [2], 76%.

Consider `O=c1ccc2ccccc2o1` [COUMARIN], for which the pIC50 (in the series on U-937 [5]; in the series on MCF7 [3]; in the series with HL-60 [4]; in series [6]) was below 4.30 throughout.

In the case of `COc1ccc2c(O)cc(=O)oc2c1OC`, the concentration in solution in series [7] (solubility) came to 100 µM (≈ 22.2 µg/mL). Besides, the pIC50 in the series with U-937 [5] is 5.37; in the series with MCF7 [3], 4.21; in the series on HL-60 [4], 5.04; in series [6], 5.85. Besides, the outcome in the series with U-937 [8], in the series with N2a and in the series on HL-60 [9] was Active. The viability at 10 µM with MCF7 [1] is 114%; in the series on HL-60 [2] it was 28.9%.

For the molecule `Cc1ccc2oc(=O)c(-c3ccccc3)c(OCc3ccccc3)c2c1`, the viability at 10 µM in the series with MCF7 [1] was 53.5%; with HL-60 [2] it was 92.3%.

Take `O=c1oc2ccccc2c(O)c1-c1ccccc1`: the viability at 10 µM in the series on MCF7 [1] turned out to be 96.7%; with HL-60 [2], 73.4%.

Turning to `O=c1cc(OCc2ccccc2)c2ccccc2o1`, the viability at 10 µM with MCF7 [1] came out at 95%; in the series with HL-60 [2], 72.7%.

On to `COc1ccc(-c2c(O)c3cc(C)ccc3oc2=O)c(OC)c1`, for which the values for the viability at 10 µM in the series with MCF7 [1] and with HL-60 [2] were 69% and 74.4%, respectively.

`COc1ccc(-c2c(O)c3ccccc3oc2=O)cc1`: the figures for the viability at 10 µM with MCF7 [1] and in the series with HL-60 [2] were 115% and 86.6%, respectively.

As for `COc1cc(OC)c2c(O)cc(=O)oc2c1`, in series [7], the concentration in solution (solubility) came to 20 µM (≈ 4.44 µg/mL). For the same molecule, the pIC50 is 6.68 in the series on U-937 [5], 5.68 in the series on MCF7 [3], 5.70 with HL-60 [4] and 6.26 in [6]. Further, the outcome in the series with MCF7 [10], in the series with U-937 [8], in the series with N2a and with HL-60 [9] was Active. In addition, the viability at 10 µM was determined as 17.1% in the series with MCF7 [1] and 23.2% in the series on HL-60 [2].

For `COc1ccc(-c2c(O)c3ccccc3oc2=O)c(OC)c1`, the viability at 10 µM in the series with MCF7 [1] came out at 91.9%; in the series with HL-60 [2], 100%.

Consider `Cc1ccc2oc(=O)c(-c3ccccc3)c(O)c2c1`, for which the viability at 10 µM in the series with MCF7 [1] amounted to 72.6%; in the series with HL-60 [2], 73.9%.
